Results reported in publication PMC11238050 (Research and Practice in Thrombosis and Haemostasis, 2024).
Like-named read-outs stand apart in the source and are kept apart here.

Tests used:
[1] = system: thrombus formation in mouse cremaster arterioles; assay: Laser-injury intravital microscopy thrombosis model; details: 0.010 mM final in vivo SAB concentration, jugular vein injection
Outline: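 Mice received fluorescently labelled anti-GPIb antibody (1 µg/g) through a jugular vein cannula before injury. Test compound was injected via the jugular cannula to a 0.010 mM final in vivo level, calculated from body weight (80 µL/g blood volume). Multiple cremaster arteriole injuries were made with a pulsed nitrogen dye laser. Thrombus formation was imaged by intravital microscopy and quantified as platelet MFI.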

human blood coagulation = assay: Thromboelastography; details: 0.3 mM SAB
Outline: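 Thromboelastography used citrated (3.2%) whole blood from healthy human donors, treated with test compound (0.3 mM) or an equal volume of PBS. Samples were recalcified with 0.2 M CaCl2 stock and analysed on a TEG analyser.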

[2] = system: human platelet-poor plasma coagulation; assay: Prothrombin time and activated partial thromboplastin time measurement; details: 0.6 mM SAB, human cell-free plasma
Outline: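 Human platelet-poor plasma was tested in a steel-ball coagulometer. For PT, RecombiPlasTin 2G and its diluent stood 20 min at room temperature, were mixed 1:1 and warmed 5 min at 37 °C, then added to plasma (2:1 v/v). For aPTT, SynthASil was incubated 2 min at 37 °C, then 20 mM CaCl2 was added. Both end-points were time to solid gel.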

[3] = system: carotid artery thrombosis; assay: Ferric chloride carotid artery thrombosis model; format: in vivo, C57BL/6J mice; details: 15 mpk SAB via tail vein at 50% flow reduction, 10% ferric chloride
Outline: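 Isoflurane-anaesthetised C57BL/6J mice (>8 weeks, 20–35 g) had filter paper soaked in 10% FeCl3 applied to the carotid adventitia for 180 s. The vessel was rinsed with warm saline. Doppler flow probe recorded flow for 30 min. At 50% flow reduction, test compound (15 mpk, ~0.3 mM blood level) or saline was given via the tail vein. Flow recovery and occlusion time were recorded.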

[4] = Stability of SAB in solution on storage and freeze-thaw; format: physicochemical; details: inhibitory function for platelet aggregation
human blood clot = assay: Whole blood clot formation assay; details: 0.3 mM SAB
Outline: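 Blood was diluted 3-fold and treated with test compound (0.3 mM final, in PBS) or blank PBS. It was recalcified with 1 mM CaCl2 plus 2 U/mL thrombin and incubated 90 min at 37 °C. Clots were removed from the serum, and dry weight was measured after 24 h at room temperature (20 °C).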

lysozyme [5] = assay: Isothermal titration calorimetry, lysozyme control; format: binding; details: 20 μM lysozyme, 0.312 mM SAB titrant, 20 °C, PBS pH 7.4
Outline: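 ITC at 20 °C in PBS pH 7.4 was run with 20 μM lysozyme in the cell and test compound (0.312 mM) as titrant. Protocol: 60 s initial delay, 2 µL purge injection, then 34 injections of 8 µL every 300 s. The first point was discarded, and data were corrected for heat of dilution from titrant-into-buffer runs.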

thrombin [6] = biological target: T1, thrombin (Homo sapiens, UniProt P00734); assay: Intrinsic fluorescence spectrophotometry binding, thrombin; details: after 24 hours at room temperature
thrombin [7] = biological target: T1, thrombin; assay: Isothermal titration calorimetry, thrombin; format: binding; details: ITC, 20 °C, PBS pH 7.4
[8] = system: platelets (gel-filtered / PRP); assay: Collagen- and ADP-induced platelet aggregation; format: cell-based, human
Outline: (§1)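 Human platelets in PRP or PIPES buffer, adjusted to 3.0 × 10^8/mL and preincubated 10 min at 37 °C with test compound in PBS (pH 7.4; 0.1–0.3 mM) or PBS alone. Agonists were bovine thrombin 0.02 U/mL, collagen 5 μg/mL or ADP 20 μM. Light-transmission aggregometry was run at 37 °C with stirring at 1000 rpm and recorded for at least 8 min.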

[9] = system: human platelet thrombus formation; assay: Collagen-coated perfusion chamber analysis; format: cell-based; details: 0.32 mM SAB
Outline: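 Heparinised (5 U/mL) human whole blood was labelled with 1 μM DiOC6 for 20 min at 37 °C, then incubated with test compound or PBS for 10 min. It was perfused over a collagen-coated glass chamber for 3 min at 1800 or 300 s^−1. Platelet adhesion was recorded by fluorescence microscopy during perfusion, and thrombus mean fluorescence intensity was quantified.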

human platelet = format: cell-based
[10] = system: Human gel-filtered platelet; assay: Thrombin-induced platelet aggregation assay; format: cell-based; details: […] SAB, 0.02 U/mL thrombin
Outline: as §1

[11] = system: cell-free human blood plasma coagulation; assay: Clot turbidity assay; details: read-out: EC50, delay of cell-free human blood plasma coagulation; clot turbidity at 405 nm, 37 °C, 0.1 U/mL thrombin
lysozyme [12] = assay: Intrinsic fluorescence spectrophotometry binding, lysozyme control; details: SAB titrated with lysozyme 0 to 95.6 μM, 20 °C
Outline: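 Intrinsic fluorescence of test compound (27.2 ± 0.4 μM) in PBS, 20 °C, titrated with lysozyme 0–95.6 μM; blank PBS titrated separately. Excitation 382 nm, emission peak ~498 nm, with inner-filter correction. Integrated emission was averaged, normalised and plotted against protein concentration, then fitted to a binding model for apparent Kd. Four trials.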

[13] = flow cytometry, human platelets
[14] = flow cytometry, thrombin-stimulated human platelets

Salvianolic acid B [SAB]
reduction of thrombus formation in mouse cremaster vessels (platelet MFI) [1]: approximately 65% ± 5% | initiation of human blood coagulation (R-time) in TEG (human blood coagulation): significantly prolonged | activated partial thromboplastin time (aPTT) [2]: prolonged | prothrombin time (PT) [2]: prolonged | carotid blood flow [3]: rescued | vessel occlusion (time) [3]: prolonged | effect of prolonged storage in solution and repeated freeze-thaw cycles on SAB [4]: decreased SAB inhibitory function | dry weight of the human blood clot (human blood clot): significantly reduced | binding to lysozyme (ITC) (lysozyme [5]): no interaction | decrease in the SAB-thrombin complex signal (thrombin [6]): less than 3% | Hill coefficient nH (thrombin [7]): 1.1 | ΔH1 (thrombin [7]): 18 ± 1 kcal/mol | ΔH2 (thrombin [7]): 180 ± 6 kcal/mol | −TΔS1 (thrombin [7]): -27 ± 1 kcal/mol | −TΔS2 (thrombin [7]): -185 ± 12 kcal/mol | Kd (thrombin [7]; read-out: Kd1): 0.62 ± 0.08 µM | Kd (thrombin [7]; read-out: dissociation constant Kd2 (weak binding site)): 37 ± 4 µM | ADP-induced platelet aggregation ([8]; PRP, 20 μM ADP): attenuated | collagen-induced platelet aggregation ([8]; gel-filtered platelets, 5 μg/mL collagen): attenuated | human platelet thrombus formation, venous shear rate ([9]; 300 s^−1, collagen-coated chamber): significantly inhibited | human platelet thrombus formation, arterial shear rate ([9]; 1800 s^−1, collagen-coated chamber): significantly inhibited | thrombin-induced platelet surface expression of Ricinus communis agglutinin-1 (RCA-1) (human platelet): significantly reduced | thrombin-induced platelet surface expression of P-selectin (human platelet; [13]): significantly reduced | thrombin-induced platelet surface expression of annexin-V (human platelet; [13]): significantly reduced | binding of PAC-1 monoclonal antibody (αIIbβ3 integrin activation) (human platelet; [14]): significantly decreased | binding of fibrinogen (αIIbβ3 integrin activation) (human platelet; [14]): significantly decreased | platelet aggregation [10]: completely abolished | EC50 [11]: 62 ± 70 µM | binding to lysozyme (fluorescence) (lysozyme [12]): no direct interactions
